{"data": "Experimental data pooled from the literature", "note": "Lines come from different studies, so protocols differ."}
{"SMILES": "CN(C(=O)n1cnc(-c2ccc[n+]([O-])c2)c1)C1CCCCC1", "species": "male cynomolgus monkey", "matrix": "plasma", "route": "oral", "dose": "0.1 mg/kg", "measurement": "Tmax", "result": "1 h"}
{"SMILES": "Fc1ccc(COC2CCN(Cc3ccc4[nH]cnc4c3)CC2)cc1F", "species": "mouse", "matrix": "brain", "route": "intraperitoneal", "dose": "5 mg/kg", "measurement": "unbound tissue/plasma ratio", "result": 3.7}
{"SMILES": "Cn1cc(-c2ccc(S(=O)(=O)[C@@H]3C[C@@H](C(=O)NC4(C#N)CC4)N(C(=O)C4(C(F)(F)F)CC4)C3)c(C(F)(F)F)c2)cn1", "species": "human", "matrix": "plasma", "route": "oral", "dose": "600 mg", "notes": "single dose, fasted, healthy volunteers", "measurement": "AUC(0-inf)", "result": "28700 ng·h/mL"}
{"SMILES": "CCc1nc2c(C)cc(N3CCN(CC(=O)N4CC(O)C4)CC3)cn2c1N(C)c1nc(-c2ccc(F)cc2)c(C#N)s1", "species": "human", "matrix": "plasma", "route": "oral", "dose": "150 mg", "notes": "fed, healthy volunteers", "measurement": "AUC(0-inf)", "result": "6400 ng·h/mL"}
{"SMILES": "CC(C)(C)c1ccc(O)c(CN(Cc2cc(C(C)(C)C)ccc2O)C2CCC(NC(N)=O)CC2)c1 (stereo not shown)", "species": "male C57BL/6 mouse", "matrix": "brain", "route": "intraperitoneal", "dose": "10 mg/kg", "notes": "single dose", "measurement": "tissue/plasma ratio", "result": 0.79}
{"SMILES": "CC(C)Oc1cccc(-c2cnc(N3CCC(C(N)=O)CC3)s2)c1", "species": "male Swiss mouse", "matrix": "brain", "route": "oral", "dose": "30 mg/kg", "notes": "single dose", "measurement": "tissue/plasma ratio", "result": 0.29}
{"SMILES": "CC(C)n1cc(C#N)c2cc(-n3cc(C(=O)O)cn3)ccc21", "species": "male human", "matrix": "plasma", "route": "oral", "dose": "600 mg", "notes": "single dose, fasted, healthy volunteers", "measurement": "AUC(0-inf)", "result": "99800 ng·h/mL"}
{"SMILES": "COc1cc(C(=O)NC2CCN(C)CC2)c(F)cc1Nc1ncc(C(F)(F)F)c(Oc2cccc3c2C(=O)N(C)C3)n1", "species": "human", "matrix": "plasma", "route": "oral", "dose": "25 mg", "notes": "multiple doses, once daily, steady state, patients", "measurement": "AUC", "result": "5.1 µM·h"}
{"SMILES": "CC(C)(O)c1ccccc1-c1ccc2[nH]c(/C=C/c3ccc(C(F)(F)F)cc3)nc2c1", "species": "male human", "matrix": "plasma", "route": "oral", "dose": "15 mg", "notes": "single dose, fasted", "measurement": "AUC(0-t)", "result": "1010 ng·h/mL"}
{"SMILES": "COc1ccc([C@@H]2CN(C(=O)[C@@H](O)CO)C[C@@]2(C)[C@@H](C)O)cc1OC1CN(c2ccc(C)cn2)C1", "species": "human", "matrix": "plasma", "route": "oral", "dose": "20 mg", "notes": "single dose, healthy volunteers", "measurement": "AUC(0-inf)", "result": "4090 ng·h/mL"}
